ChEMBL document CHEMBL5696442, “Discovery of type II inhibitors of TGFβ-activated kinase 1 (TAK1) and mitogen-activated protein kinase kinase kinase kinase 2 (MAP4K2)” (J Med Chem, 2015)
Active and inactive are the calls of the source. The calls are words filed in the database; no cut-off is given here.

Experiments:
[1] = target: T1, Scaffold protein ILK (Homo sapiens) (UniProt Q13418); test: Inhibition of ILK Protein Kinase Domain labeling site in human Huh-7 cell lysate at 1 uM by KiNativ Profiling analysis relative to control; format: subcellular
T1 sequence (whole entry): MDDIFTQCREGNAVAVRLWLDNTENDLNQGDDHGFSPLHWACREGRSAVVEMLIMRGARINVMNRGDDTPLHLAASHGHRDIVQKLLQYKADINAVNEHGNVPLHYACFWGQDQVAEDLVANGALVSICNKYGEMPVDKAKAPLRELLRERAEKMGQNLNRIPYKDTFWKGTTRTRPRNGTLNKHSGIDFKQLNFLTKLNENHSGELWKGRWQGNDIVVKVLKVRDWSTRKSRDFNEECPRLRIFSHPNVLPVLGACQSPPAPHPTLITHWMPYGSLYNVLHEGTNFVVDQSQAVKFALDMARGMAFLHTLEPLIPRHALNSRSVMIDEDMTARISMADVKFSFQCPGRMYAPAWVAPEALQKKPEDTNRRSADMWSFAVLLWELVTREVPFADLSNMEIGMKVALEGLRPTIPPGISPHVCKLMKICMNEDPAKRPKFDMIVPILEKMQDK

[2] = target: DNA-PK/Ku70/Ku85 (Homo sapiens) (UniProt P78527+P12956+P13010); test: Inhibition of DNAPK ATP labeling site harbouring KGGSWIQEINVAEK in human Huh-7 cells at 1 uM by KiNativ Profiling analysis relative to control; format: cell-based
[3] = target: Cyclin-dependent kinase 6 (Homo sapiens) (UniProt Q00534); test: Inhibition of CDK6 Lys2 labeling site in human Huh-7 cells at 1 uM by KiNativ Profiling analysis relative to control; format: cell-based
[4] = target: Ribosomal protein S6 kinase alpha-4 (Homo sapiens) (UniProt O75676); test: Inhibition of MSK2 domain1 ATP Loop labeling site in human Huh-7 cells at 1 uM by KiNativ Profiling analysis relative to control; format: cell-based
[5] = target: Rho-associated protein kinase 1 (Homo sapiens) (UniProt Q13464); test: Inhibition of ROCK1 Lys2 labeling site in human A-375 cells at 0.05 uM by KiNativ Profiling analysis relative to control; format: cell-based
[6] = target: Tyrosine-protein kinase receptor UFO (Homo sapiens) (UniProt P30530); test: Inhibition of AXL (unknown origin) at 10 uM by Ambit Kinomescan binding assay
Procedure, shortened: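 In vitro ATP-site competition binding assay against a panel of over 420 kinases (KinomeScan), with compound tested at 10 or 1 μM.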

[7] = target: T2, Ephrin type-B receptor 4 (Homo sapiens) (UniProt P54760); test: Inhibition of EPHB4 (unknown origin) at 10 uM by Ambit Kinomescan binding assay
T2 sequence (whole entry): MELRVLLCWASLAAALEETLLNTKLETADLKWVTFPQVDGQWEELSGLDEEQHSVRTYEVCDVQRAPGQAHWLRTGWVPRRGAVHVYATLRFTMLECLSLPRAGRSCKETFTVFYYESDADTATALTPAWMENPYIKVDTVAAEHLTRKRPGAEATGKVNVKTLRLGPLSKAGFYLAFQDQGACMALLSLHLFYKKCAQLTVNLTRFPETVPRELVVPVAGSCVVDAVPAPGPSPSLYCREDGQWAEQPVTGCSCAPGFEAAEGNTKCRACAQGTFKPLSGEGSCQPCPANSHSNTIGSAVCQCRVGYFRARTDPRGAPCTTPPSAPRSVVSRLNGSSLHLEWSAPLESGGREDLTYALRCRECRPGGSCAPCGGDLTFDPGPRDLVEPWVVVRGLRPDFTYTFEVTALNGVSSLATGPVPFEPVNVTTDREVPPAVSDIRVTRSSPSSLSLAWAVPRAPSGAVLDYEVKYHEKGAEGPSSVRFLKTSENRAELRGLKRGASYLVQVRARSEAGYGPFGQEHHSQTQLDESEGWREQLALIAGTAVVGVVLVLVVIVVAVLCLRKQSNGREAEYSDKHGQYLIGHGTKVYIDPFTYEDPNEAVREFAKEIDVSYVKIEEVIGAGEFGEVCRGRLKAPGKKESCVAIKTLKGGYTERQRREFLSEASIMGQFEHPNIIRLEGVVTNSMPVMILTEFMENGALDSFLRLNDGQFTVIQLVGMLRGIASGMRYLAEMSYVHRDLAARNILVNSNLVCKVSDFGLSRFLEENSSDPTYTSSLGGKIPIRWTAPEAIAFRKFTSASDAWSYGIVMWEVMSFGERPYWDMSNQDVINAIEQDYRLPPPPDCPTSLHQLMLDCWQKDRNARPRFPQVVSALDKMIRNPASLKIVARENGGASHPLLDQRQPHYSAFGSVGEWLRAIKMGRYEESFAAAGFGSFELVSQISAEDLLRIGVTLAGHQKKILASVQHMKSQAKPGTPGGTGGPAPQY

[8] = target: Tyrosine-protein kinase Yes (Homo sapiens) (UniProt P07947); test: Inhibition of YES ACT labeling site in human Huh-7 cells at 1 uM by KiNativ Profiling analysis relative to control; format: cell-based
[9] = target: Mitogen-activated protein kinase 6 (Homo sapiens) (UniProt Q16659); test: Inhibition of ERK3 (unknown origin) at 10 uM by Ambit Kinomescan binding assay
[10] = target: Cyclin-dependent kinase 14 (Homo sapiens) (UniProt O94921); test: Inhibition of PFTK1 (unknown origin) at 10 uM by Ambit Kinomescan binding assay relative to control
[11] = target: Tyrosine-protein kinase receptor TYRO3 (Homo sapiens) (UniProt Q06418); test: Inhibition of TYRO3 (unknown origin) at 10 uM by Ambit Kinomescan binding assay
[12] = target: Serine/threonine-protein kinase B-raf (Homo sapiens, UniProt P15056); test: Inhibition of BRAF Lys2 labeling site in human A-375 cells at 0.5 uM by KiNativ Profiling analysis relative to control; format: cell-based
[13] = target: Mitogen-activated protein kinase kinase kinase 12 (Homo sapiens) (UniProt Q12852); test: Inhibition of DLK Lys2 labeling site harbouring in human A-375 cells at 0.05 uM by KiNativ Profiling analysis relative to control

Chain of Mitogen-activated protein kinase 6 (Homo sapiens) (Q16659 whole entry): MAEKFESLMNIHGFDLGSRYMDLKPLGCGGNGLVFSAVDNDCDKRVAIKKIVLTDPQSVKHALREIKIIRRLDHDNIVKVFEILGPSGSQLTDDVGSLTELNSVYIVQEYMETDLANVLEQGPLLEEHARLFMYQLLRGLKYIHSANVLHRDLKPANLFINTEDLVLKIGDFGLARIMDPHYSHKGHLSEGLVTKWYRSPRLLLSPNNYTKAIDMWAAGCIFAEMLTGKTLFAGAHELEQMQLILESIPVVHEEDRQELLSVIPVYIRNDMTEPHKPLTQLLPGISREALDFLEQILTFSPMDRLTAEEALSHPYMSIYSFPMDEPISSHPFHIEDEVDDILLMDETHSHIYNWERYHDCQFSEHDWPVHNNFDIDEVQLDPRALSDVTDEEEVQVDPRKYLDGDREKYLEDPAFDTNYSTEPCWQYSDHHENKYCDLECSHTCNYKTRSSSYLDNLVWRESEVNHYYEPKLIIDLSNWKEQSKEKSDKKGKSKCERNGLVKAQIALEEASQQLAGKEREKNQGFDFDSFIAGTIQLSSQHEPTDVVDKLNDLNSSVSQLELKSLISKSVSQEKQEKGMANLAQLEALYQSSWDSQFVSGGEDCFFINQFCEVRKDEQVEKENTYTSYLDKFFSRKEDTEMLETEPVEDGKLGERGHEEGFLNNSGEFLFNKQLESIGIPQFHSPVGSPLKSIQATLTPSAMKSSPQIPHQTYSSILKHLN
Chain of Serine/threonine-protein kinase B-raf (P15056 whole entry): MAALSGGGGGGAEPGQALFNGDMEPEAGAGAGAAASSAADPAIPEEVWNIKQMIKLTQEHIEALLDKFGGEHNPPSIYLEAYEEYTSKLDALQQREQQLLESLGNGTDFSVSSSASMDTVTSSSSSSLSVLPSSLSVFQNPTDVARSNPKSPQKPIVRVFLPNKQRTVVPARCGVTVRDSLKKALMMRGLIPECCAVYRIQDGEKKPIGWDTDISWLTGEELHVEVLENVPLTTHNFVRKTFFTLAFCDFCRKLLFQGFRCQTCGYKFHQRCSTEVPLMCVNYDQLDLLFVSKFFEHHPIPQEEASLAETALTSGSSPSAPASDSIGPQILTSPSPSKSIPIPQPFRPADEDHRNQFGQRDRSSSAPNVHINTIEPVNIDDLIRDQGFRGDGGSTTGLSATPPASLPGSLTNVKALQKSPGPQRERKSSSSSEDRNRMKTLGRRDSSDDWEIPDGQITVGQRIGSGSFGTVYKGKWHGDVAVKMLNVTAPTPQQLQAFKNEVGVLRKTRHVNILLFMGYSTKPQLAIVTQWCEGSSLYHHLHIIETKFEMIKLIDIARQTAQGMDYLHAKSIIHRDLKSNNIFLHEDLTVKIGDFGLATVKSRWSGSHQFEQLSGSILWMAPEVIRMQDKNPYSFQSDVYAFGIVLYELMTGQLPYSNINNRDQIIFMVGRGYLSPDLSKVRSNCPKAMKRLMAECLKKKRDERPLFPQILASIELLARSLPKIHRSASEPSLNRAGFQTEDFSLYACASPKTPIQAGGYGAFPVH
Chain of Tyrosine-protein kinase receptor TYRO3 (Homo sapiens) (Q06418 whole entry): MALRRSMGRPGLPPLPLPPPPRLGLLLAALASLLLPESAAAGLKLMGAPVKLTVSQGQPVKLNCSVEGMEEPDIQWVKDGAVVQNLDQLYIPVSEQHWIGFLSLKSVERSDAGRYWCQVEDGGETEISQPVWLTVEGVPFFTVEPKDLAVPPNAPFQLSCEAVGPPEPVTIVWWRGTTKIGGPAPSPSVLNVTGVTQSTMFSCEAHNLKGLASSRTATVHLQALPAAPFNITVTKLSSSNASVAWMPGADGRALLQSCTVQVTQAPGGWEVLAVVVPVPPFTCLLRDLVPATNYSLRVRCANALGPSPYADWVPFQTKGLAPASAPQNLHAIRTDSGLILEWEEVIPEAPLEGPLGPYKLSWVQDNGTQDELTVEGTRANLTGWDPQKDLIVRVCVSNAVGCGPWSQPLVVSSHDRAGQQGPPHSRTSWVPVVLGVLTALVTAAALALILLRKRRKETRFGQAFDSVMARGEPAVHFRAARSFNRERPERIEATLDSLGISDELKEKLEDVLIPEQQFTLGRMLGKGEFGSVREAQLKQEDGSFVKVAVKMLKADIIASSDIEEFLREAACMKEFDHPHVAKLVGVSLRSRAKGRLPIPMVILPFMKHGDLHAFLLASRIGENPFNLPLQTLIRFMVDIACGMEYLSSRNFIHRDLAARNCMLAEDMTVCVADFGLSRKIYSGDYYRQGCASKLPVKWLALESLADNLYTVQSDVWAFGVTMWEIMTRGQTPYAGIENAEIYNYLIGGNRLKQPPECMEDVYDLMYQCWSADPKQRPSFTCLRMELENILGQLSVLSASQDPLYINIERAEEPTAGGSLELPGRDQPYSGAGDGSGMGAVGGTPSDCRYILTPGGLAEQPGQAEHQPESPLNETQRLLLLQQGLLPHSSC
Chain of Cyclin-dependent kinase 14 (Homo sapiens) (O94921 whole entry): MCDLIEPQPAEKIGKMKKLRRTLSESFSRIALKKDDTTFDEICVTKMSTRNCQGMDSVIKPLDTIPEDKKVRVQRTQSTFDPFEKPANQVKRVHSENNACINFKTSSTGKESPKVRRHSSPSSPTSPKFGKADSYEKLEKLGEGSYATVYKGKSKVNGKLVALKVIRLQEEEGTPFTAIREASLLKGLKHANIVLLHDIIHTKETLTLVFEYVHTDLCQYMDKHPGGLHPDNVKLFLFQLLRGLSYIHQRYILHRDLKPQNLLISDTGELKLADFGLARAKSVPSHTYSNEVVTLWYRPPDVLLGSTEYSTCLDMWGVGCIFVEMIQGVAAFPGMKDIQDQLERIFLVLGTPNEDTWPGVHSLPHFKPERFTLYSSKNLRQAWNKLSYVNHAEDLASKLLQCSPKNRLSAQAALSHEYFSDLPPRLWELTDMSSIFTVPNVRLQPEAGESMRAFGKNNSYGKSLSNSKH
Chain of Rho-associated protein kinase 1 (Homo sapiens) (Q13464 2-1354 limits assumed): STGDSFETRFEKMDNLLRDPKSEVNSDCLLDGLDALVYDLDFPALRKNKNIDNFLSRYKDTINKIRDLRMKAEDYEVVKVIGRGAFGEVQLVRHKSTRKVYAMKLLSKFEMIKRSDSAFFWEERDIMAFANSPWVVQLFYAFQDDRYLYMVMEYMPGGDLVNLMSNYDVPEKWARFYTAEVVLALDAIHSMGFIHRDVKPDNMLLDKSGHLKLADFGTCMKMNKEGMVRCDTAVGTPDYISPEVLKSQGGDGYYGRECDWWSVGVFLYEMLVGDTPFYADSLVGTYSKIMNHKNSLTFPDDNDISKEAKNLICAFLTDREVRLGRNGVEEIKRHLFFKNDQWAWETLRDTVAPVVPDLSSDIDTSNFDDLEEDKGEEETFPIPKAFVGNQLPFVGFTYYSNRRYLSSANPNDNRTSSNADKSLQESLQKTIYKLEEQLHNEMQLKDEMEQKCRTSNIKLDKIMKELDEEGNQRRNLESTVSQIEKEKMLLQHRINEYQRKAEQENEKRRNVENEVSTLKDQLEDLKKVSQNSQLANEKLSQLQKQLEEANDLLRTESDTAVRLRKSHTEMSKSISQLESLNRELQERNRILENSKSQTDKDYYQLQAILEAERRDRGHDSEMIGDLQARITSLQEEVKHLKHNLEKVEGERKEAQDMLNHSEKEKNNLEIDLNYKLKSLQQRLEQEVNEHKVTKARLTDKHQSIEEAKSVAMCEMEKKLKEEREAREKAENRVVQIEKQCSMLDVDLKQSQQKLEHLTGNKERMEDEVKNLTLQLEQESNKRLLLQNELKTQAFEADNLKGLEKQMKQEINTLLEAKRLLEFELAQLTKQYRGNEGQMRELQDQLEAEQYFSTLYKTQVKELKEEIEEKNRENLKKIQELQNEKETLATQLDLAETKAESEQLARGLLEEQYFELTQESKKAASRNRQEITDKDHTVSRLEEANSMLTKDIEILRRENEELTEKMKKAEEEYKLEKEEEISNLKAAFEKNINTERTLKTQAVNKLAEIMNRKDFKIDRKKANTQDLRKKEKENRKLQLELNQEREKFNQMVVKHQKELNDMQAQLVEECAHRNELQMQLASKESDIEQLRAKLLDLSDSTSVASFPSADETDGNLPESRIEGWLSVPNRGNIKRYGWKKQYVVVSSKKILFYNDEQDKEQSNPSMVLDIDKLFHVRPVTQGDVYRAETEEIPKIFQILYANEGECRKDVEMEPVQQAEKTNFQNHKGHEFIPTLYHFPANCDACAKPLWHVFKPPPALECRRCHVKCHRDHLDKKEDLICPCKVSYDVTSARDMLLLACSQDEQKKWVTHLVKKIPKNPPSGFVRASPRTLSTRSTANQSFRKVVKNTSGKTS
Chain of Ribosomal protein S6 kinase alpha-4 (Homo sapiens) (O75676 whole entry, looked up, the tested form may be a part): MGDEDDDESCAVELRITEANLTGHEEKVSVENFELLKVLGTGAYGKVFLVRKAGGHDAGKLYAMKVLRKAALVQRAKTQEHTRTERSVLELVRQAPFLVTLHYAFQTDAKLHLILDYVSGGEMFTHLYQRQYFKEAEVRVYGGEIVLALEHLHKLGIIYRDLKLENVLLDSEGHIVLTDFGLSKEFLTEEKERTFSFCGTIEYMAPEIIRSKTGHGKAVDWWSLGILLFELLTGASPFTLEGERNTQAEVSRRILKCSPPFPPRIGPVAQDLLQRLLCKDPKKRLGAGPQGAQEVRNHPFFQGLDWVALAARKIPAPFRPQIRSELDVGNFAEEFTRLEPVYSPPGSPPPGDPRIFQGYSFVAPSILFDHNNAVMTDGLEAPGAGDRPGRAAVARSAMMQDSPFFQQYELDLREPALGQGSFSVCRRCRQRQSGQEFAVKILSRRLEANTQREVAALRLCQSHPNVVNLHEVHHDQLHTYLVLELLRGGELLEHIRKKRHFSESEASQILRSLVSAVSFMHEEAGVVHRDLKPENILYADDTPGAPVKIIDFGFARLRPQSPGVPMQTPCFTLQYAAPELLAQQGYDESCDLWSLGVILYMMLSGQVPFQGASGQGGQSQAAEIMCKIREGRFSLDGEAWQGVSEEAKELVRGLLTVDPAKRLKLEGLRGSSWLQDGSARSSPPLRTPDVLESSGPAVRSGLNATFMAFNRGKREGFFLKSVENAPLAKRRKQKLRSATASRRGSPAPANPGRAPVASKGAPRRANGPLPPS

**Q.** With `CNc1cc(Oc2cc(C(=O)Nc3cc(N4CCN(C)CC4)cc(C(F)(F)F)c3)ccc2C)ncn1` as the compound, how does the inhibition [1] read?
**A.** -2.4%

**Q.** What about the inhibition [2] of the same compound?
**A.** 71.1%

**Q.** And the inhibition [3]?
**A.** 24.4%

**Q.** What about the inhibition [4] of the same compound?
**A.** 11.5%

**Q.** With `CCN1CCN(Cc2ccc(NC(=O)c3ccc(C)c(Oc4ccnc5[nH]ccc45)c3)cc2C(F)(F)F)CC1` as the compound, how does the inhibition [5] read?
**A.** 6%

**Q.** What about the inhibition [6] of the same compound?
**A.** inactive

**Q.** What about the inhibition [7] of the same compound?
**A.** inactive

**Q.** And the inhibition [8]?
**A.** -0.3%

**Q.** And the inhibition [9]?
**A.** inactive

**Q.** What about the inhibition [10] of the same compound?
**A.** 0.4%

**Q.** What about the inhibition [11] of the same compound?
**A.** inactive

**Q.** Which inhibition [12] does the source give for `CCN1CCN(Cc2ccc(NC(=O)c3ccc(C)c(/C=C/c4cnc5[nH]ccc5c4OC)c3)cc2C(F)(F)F)CC1` here?
**A.** 58.7%

**Q.** And the inhibition [13]?
**A.** 9%
